From ChEMBL document CHEMBL1158122, “Anti-inflammatory, anti-tumor-promoting, and cytotoxic activities of constituents of marigold (Calendula officinalis) flowers” (J Nat Prod, 2006)

Columns and labels:
SN12C = assay: Cytotoxicity against human SN12C cells after 48 hrs by SRB assay; assay type: functional
A549 = assay: Cytotoxicity against human A549 cells after 48 hrs by SRB assay; assay type: functional; conditions: A549, 48 h
SK-MEL-5 = assay: Cytotoxicity against human SK-MEL-5 cells after 48 hrs by SRB assay; assay type: functional; conditions: SK-MEL-5, 48 h
EKVX = assay: Cytotoxicity against human EKVX cells after 48 hrs by SRB assay; assay type: functional
SK-MEL-2 = assay: Cytotoxicity against human SK-MEL-2 cells after 48 hrs by SRB assay; assay type: functional; conditions: SK-MEL-2, 48 h
[1] = Cytotoxicity against human SK MEL28 cells after 48 hrs by SRB assay; assay type: functional; conditions: SK-MEL-28, 48 h
U-251 = assay: Cytotoxicity against human U251 cells after 48 hrs by SRB assay; assay type: functional; conditions: U-251, 48 h
How it was run: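 Tested in the NCI panel of 60 human tumour cell lines covering lung, colon, melanoma, renal, ovarian, breast and leukaemia. At least five concentrations were run in 10-fold dilutions starting from 10^-4 M. Exposure was continuous for 48 h. Growth or viability was estimated by sulforhodamine B protein staining, and GI50 values were reported.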

Mus musculus = assay: Antiinflammatory activity against TPA-induced ear edema in mouse; assay type: functional
How it was run: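 Specific-pathogen-free female ICR mice were housed five per cage at 24 ± 2 °C. Inflammation was induced on the ear with TPA at 1 µg/ear, and the test agent was applied per ear. Ear edema inhibition was expressed as ID50 in mg per ear.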

OVCAR-3 = assay: Cytotoxicity against human OVCAR-3 cells after 48 hrs by SRB assay; assay type: functional; conditions: OVCAR-3, 48 h
K562 = assay: Cytotoxicity against human K-562 cells after 48 hrs by SRB assay; assay type: functional; conditions: K562, 48 h
BT-549 = assay: Cytotoxicity against human BT-549 cells after 48 hrs by SRB assay; assay type: functional; conditions: BT-549, 48 h
[2] = Cytotoxicity against human Raji cells assessed as cell viability at 100 molar ratio; assay type: cell-based; conditions: read-out: Activity
How it was run: (§1)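 Raji cells were treated with 32 pmol TPA to induce EBV early antigen activation. The test agent was added at 10, 100, 500 or 1000 mol ratio relative to TPA, and Raji cell viability was measured alongside EA activation.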

KM12 = assay: Cytotoxicity against human KM12 cells after 48 hrs by SRB assay; assay type: functional; conditions: KM12, 48 h
MDA-MB-231 = assay: Cytotoxicity against human MDA-MB-231 cells after 48 hrs by SRB assay; assay type: functional; conditions: MDA-MB-231, 48 h
SNB-19 = assay: Cytotoxicity against human SNB-19 cells after 48 hrs by SRB assay; assay type: functional; conditions: SNB-19, 48 h
RPMI-8226 = assay: Cytotoxicity against human RPMI8226 cells after 48 hrs by SRB assay; assay type: functional; conditions: RPMI-8226, 48 h
CCRF-CEM = assay: Cytotoxicity against human CCRF-CEM cells after 48 hrs by SRB assay; assay type: functional
ACHN = assay: Cytotoxicity against human ACHN cells after 48 hrs by SRB assay; assay type: functional
[3] = Cytotoxicity against human HCT 116 cells after 48 hrs by SRB assay; assay type: functional; conditions: HCT-116, 48 h
[4] = Inhibition of TPA-induced EBV-early antigen activation in human Raji cells relative to TPA; assay type: cell-based, human gammaherpesvirus 4
OVCAR-5 = assay: Cytotoxicity against human OVCAR5 cells after 48 hrs by SRB assay; assay type: functional; conditions: OVCAR-5, 48 h
HT-29 = assay: Cytotoxicity against human HT-29 cells after 48 hrs by SRB assay; assay type: functional; conditions: HT-29, 48 h
Raji = assay: Inhibition of TPA-induced EBV-early antigen activation in human Raji cells at 10 molar ratio relative to TPA; assay type: cell-based; parameters: scale not given: the % may be the effect or the level left; conditions: human gammaherpesvirus 4
SW-620 = assay: Cytotoxicity against human SW620 cells after 48 hrs by SRB assay; assay type: functional; conditions: SW-620, 48 h
LOX IMVI = assay: Cytotoxicity against human LOX IMVI cells after 48 hrs by SRB assay; assay type: functional
NCI-H23 = assay: Cytotoxicity against human NCI-H23 cells after 48 hrs by SRB assay; assay type: functional; conditions: NCI-H23, 48 h
NCI-H322M = assay: Cytotoxicity against human NCI-H322M cells after 48 hrs by SRB assay; assay type: functional
NCI-H460 = assay: Cytotoxicity against human NCI-H460 cells after 48 hrs by SRB assay; assay type: functional; conditions: NCI-H460, 48 h
[5] = Cytotoxicity against human Raji cells assessed as cell viability at 500 molar ratio; assay type: cell-based; conditions: read-out: Activity; how it was run: as §1
Malme-3M = assay: Cytotoxicity against human MALME-3M cells after 48 hrs by SRB assay; assay type: functional

Question: With `CCCCOC(=O)[C@H]1O[C@@H](O[C@H]2CC[C@]3(C)[C@H]4CC=C5[C@@H]6CC(C)(C)CC[C@]6(C(=O)O[C@@H]6O[C@H](CO)[C@@H](O)[C@H](O)[C@H]6O)CC[C@@]5(C)[C@]4(C)CC[C@H]3C2(C)C)[C@H](O)[C@@H](O)[C@@H]1O` as the compound, how does the GI50 (SN12C) read?
Answer: The GI50 was 1.39 µM.

Question: What about the GI50 (A549) of the same compound?
Answer: Its GI50 is 1.83 µM.

Question: And the GI50 (SK-MEL-5)?
Answer: Its GI50 is 0.93 µM.

Question: What about the GI50 (EKVX) of the same compound?
Answer: Its GI50 is 3.39 µM.

Question: And the GI50 (SK-MEL-2)?
Answer: Its GI50 is 1.85 µM.

Question: And the GI50 [1]?
Answer: The GI50 was 2.6 µM.

Question: What about the GI50 (U-251) of the same compound?
Answer: Its GI50 is 1.06 µM.

Question: What about the ID50 (Mus musculus) of the same compound?
Answer: The ID50 was 0.07 mg.

Question: What about the GI50 (OVCAR-3) of the same compound?
Answer: Its GI50 is 3.27 µM.

Question: And the GI50 (K562)?
Answer: The GI50 was 1.58 µM.

Question: And the GI50 (BT-549)?
Answer: Its GI50 is 1.7 µM.

Question: And the viability at 100 molar ratio [2]?
Answer: Its viability at 100 molar ratio is > 80%.

Question: And the GI50 (KM12)?
Answer: The GI50 was 2.08 µM.

Question: And the GI50 (MDA-MB-231)?
Answer: The GI50 was 1.15 µM.

Question: And the GI50 (SNB-19)?
Answer: The GI50 was 1.44 µM.

Question: And the GI50 (RPMI-8226)?
Answer: The GI50 was 0.78 µM.

Question: What about the GI50 (CCRF-CEM) of the same compound?
Answer: Its GI50 is 23.1 µM.

Question: What about the GI50 (ACHN) of the same compound?
Answer: The GI50 was 6.29 µM.

Question: And the GI50 [3]?
Answer: The GI50 was 1.12 µM.

Question: What about the IC50 [4] of the same compound?
Answer: Its IC50 is 479 molar ratio.

Question: And the GI50 (OVCAR-5)?
Answer: The GI50 was 3.07 µM.

Question: What about the GI50 (HT-29) of the same compound?
Answer: The GI50 was 2.07 µM.

Question: What about the Activity (Raji) of the same compound?
Answer: Its Activity is 100%.

Question: What about the GI50 (SW-620) of the same compound?
Answer: The GI50 was 1.93 µM.

Question: What about the GI50 (LOX IMVI) of the same compound?
Answer: Its GI50 is 0.81 µM.

Question: And the GI50 (NCI-H23)?
Answer: The GI50 was 1.48 µM.

Question: And the GI50 (NCI-H322M)?
Answer: Its GI50 is 4.08 µM.

Question: And the GI50 (NCI-H460)?
Answer: Its GI50 is 2.51 µM.

Question: What about the viability at 500 molar ratio [5] of the same compound?
Answer: The viability at 500 molar ratio was > 80%.

Question: What about the GI50 (Malme-3M) of the same compound?
Answer: Its GI50 is 1.47 µM.
